Results from ChEMBL document CHEMBL1149311, “Synthesis and antitumor activity of methyltriazene prodrugs simultaneously releasing DNA-methylating agents and the antiresistance drug O(6)-benzylguanine” (J Med Chem, 2004).

Columns and labels:
OVCAR-4 = assay: Antitumor activity against human OVCAR4 cells; format: functional
In short: (§1)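 Tested in the NCI in vitro disease-oriented human tumor cell screen. The endpoints are IC50 (molar concentration giving 50% growth inhibition), TGI (total growth inhibition) and LC50 (50% net cell death). The maximal concentration tested was 100 μM. Subpanel values are means of several individual cell lines.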

OVCAR-8 = assay: Antitumor activity against human OVCAR8 cells; format: functional; in short: as §1
SK-OV-3 = assay: Antitumor activity against human SKOV3 cells; format: functional; in short: as §1
CAKI-1 = assay: Antitumor activity against human CAKI1 cells; format: functional; in short: as §1
TK-10 = assay: Antitumor activity against human TK10 cells; format: functional
In short: (§2)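 NCI in vitro disease-oriented tumour cell line screen. Read-outs are IC50 (molar concentration giving 50% growth inhibition), TGI (molar concentration giving total inhibition of net growth) and LC50 (molar concentration giving 50% net cell death). The maximal concentration tested was 100 μM.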

UO-31 = assay: Antitumor activity against human UO31 cells; format: functional; in short: as §2
PC-3 = assay: Antitumor activity against human PC3 cells; format: functional; in short: as §1
MCF7 = assay: Antitumor activity against human MCF7 cells; format: functional; in short: as §1
MDA-MB-231 = assay: Antitumor activity against human MDA-MB-231 cells; format: functional; in short: as §1
Hs-578T = assay: Antitumor activity against human HS578T cells; format: functional; in short: as §1
BT-549 = assay: Antitumor activity against human BT549 cells; format: functional; in short: as §1
[1] = Half life of hydrolysis in deuterated phosphate buffer at pD 7.8; details: deuterated phosphate buffer, pH 7.8
SK-MEL-28 = assay: Antitumor activity against human SK-MEL-28 cells; format: functional; in short: as §1
NCI [2] = assay: Antitumor activity against human NCI leukemia cell line panel; format: functional, cell-based; in short: as §1
[3] = system: Non-small cell lung cancer cell line; assay: Antitumor activity against human NCI non-small cell lung cancer cell line panel; format: functional, cell-based; in short: as §1
NCI [4] = assay: Antitumor activity against human NCI colon cancer cell line panel; format: functional, cell-based; in short: as §1
NCI [5] = assay: Antitumor activity against NCI human melanoma cell line panel; format: functional, cell-based; in short: as §1
NCI [6] = assay: Antitumor activity against human NCI renal cancer cell line panel; format: functional, cell-based; in short: as §1
NCI [7] = assay: Antitumor activity against human NCI prostate cancer cell line panel; format: functional, cell-based; in short: as §1
NCI [8] = assay: Antitumor activity against human NCI breast cancer cell line panel; format: functional, cell-based; in short: as §1
HOP-92 = assay: Antitumor activity against human HOP92 cells; format: functional; in short: as §1
OVCAR-5 = assay: Antitumor activity against human OVCAR5 cells; format: functional; in short: as §1
[9] = read-out: Log LC50 (the source's name) (converted)

In the case of `CN(/N=N/c1nc(OCc2ccccc2)c2nc[nH]c2n1)C(=O)N(C)/N=N/c1nc(OCc2ccccc2)c2nc[nH]c2n1`, the GI50 (OVCAR-4) is reported as > 100 µM, the CC50 (OVCAR-4; [9]) is reported as > 100 µM and the TGI (OVCAR-4; read-out: Log TGI (converted)) is reported as > 100 µM. For the same molecule, the GI50 (OVCAR-8) was 51.3 µM, the LC50 (concentration giving 50% net cell death) (OVCAR-8) was > 100 µM and the TGI (OVCAR-8; read-out: Log TGI (converted)) was > 100 µM. The GI50 (SK-OV-3) was 41.7 µM, the CC50 (SK-OV-3; [9]) was > 100 µM and the TGI (SK-OV-3; read-out: Log TGI (converted)) was > 100 µM. The GI50 (CAKI-1) was 17 µM, the CC50 (CAKI-1; [9]) was > 100 µM and the TGI (CAKI-1; read-out: Log TGI (converted)) was 63.1 µM. The GI50 (TK-10) was 26.9 µM, the CC50 (TK-10; [9]) was > 100 µM and the TGI (TK-10; read-out: Log TGI (converted)) was > 100 µM. For the same molecule, the GI50 (UO-31) was 36.3 µM, the CC50 (UO-31; [9]) was > 100 µM and the TGI (UO-31; read-out: Log TGI (converted)) was > 100 µM. For the same molecule, the GI50 (PC-3) was 40.7 µM, the CC50 (PC-3; [9]) was > 100 µM and the TGI (PC-3; read-out: Log TGI (converted)) was > 100 µM. For the same molecule, the GI50 (MCF7) was 42.7 µM, the CC50 (MCF7; [9]) was > 100 µM and the TGI (MCF7; read-out: Log TGI (converted)) was > 100 µM. For the same molecule, the GI50 (MDA-MB-231) was 40.7 µM, the CC50 (MDA-MB-231; [9]) was > 100 µM and the TGI (MDA-MB-231; read-out: Log TGI (converted)) was > 100 µM. The pKP (Hs-578T) was >4, the GI50 (Hs-578T; Homo sapiens, Hs-578T) was 25.1 µM and the CC50 (Hs-578T; Homo sapiens, Hs-578T, read-out: Log LC50 (the source's name) (converted)) was > 100 µM. The TGI (Hs-578T; Homo sapiens, Hs-578T, read-out: Log TGI (converted)) was 85.1 µM, the GI50 (BT-549) was 36.3 µM and the CC50 (BT-549; [9]) was > 100 µM. For the same molecule, the TGI (BT-549; read-out: Log TGI (converted)) was > 100 µM, the half-life [1] was 7.17 h and the GI50 (SK-MEL-28) was > 100 µM. The CC50 (SK-MEL-28; [9]) was > 100 µM, the TGI (SK-MEL-28; read-out: Log TGI (converted)) was > 100 µM and the IC50 (NCI [2]) was 55 µM. For the same molecule, the TGI (NCI [2]) was > 100 µM, the CC50 (NCI [2]; read-out: LC50 (the source's name)) was > 100 µM and the IC50 [3] was 42 µM. The TGI [3] was > 100 µM, the IC50 (NCI [4]) was 45 µM and the TGI (NCI [4]) was > 100 µM. The IC50 (NCI [5]) was 47 µM, the TGI (NCI [5]) was 93 µM and the IC50 (NCI [6]) was 36 µM. The TGI (NCI [6]) was 87 µM, the IC50 (NCI [7]) was 40 µM and the TGI (NCI [7]) was > 100 µM. The IC50 (NCI [8]) was 39 µM, the TGI (NCI [8]) was > 100 µM and the GI50 (HOP-92) was 30.2 µM. The CC50 (HOP-92; [9]) was > 100 µM, the TGI (HOP-92; read-out: Log TGI (converted)) was > 100 µM and the GI50 (OVCAR-5) was 63.1 µM. The CC50 (OVCAR-5; [9]) was > 100 µM and the TGI (OVCAR-5; read-out: Log TGI (converted)) was > 100 µM.
